In test [1] the test system is Plasmodium falciparum. The test can be described thus: Antimalarial activity against Plasmodium falciparum K1 infected in human type A+ erythrocytes incubated for 24 hrs followed by [G-3H]-hypoxanthine incorporation and measured after 18 hrs by liquid scintillation counting method. The class given is functional, organism-based. The procedure, abridged: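 P. falciparum K1 (multidrug-resistant strain), tested in duplicate with the microculture radioisotope technique; IC50 derived.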

The subject of test [2] is Vero. Description: Cytotoxicity against African green monkey Vero cells by GFP based microplate assay. The test is classed as cell-based. Particulars: Chlorocebus sabaeus. The procedure, abridged: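 Vero cells (nonmalignant African green monkey kidney […]) tested with a green fluorescent protein microplate assay.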
In test [3] the test system is Mycobacterium tuberculosis. Description: Antitubercular activity against Mycobacterium tuberculosis H37Ra by GFP based microplate assay. The class given is functional. The procedure, abridged:
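Whole-cell assay on M. tuberculosis H37Ra growth, read by green fluorescent protein signal in microplates; activity given as MIC in μg/mL.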

Converted amounts (≈) assume the structure as drawn. A value given as a limit tells only on which side of the number the result lay.

As a reminder, the IC50 is the point on the concentration scale where inhibition reaches its midpoint. The MIC is the least concentration at which growth counts as inhibited. On to `CC1=CC[C@@H]([C@@H](C)[C@H]2CC[C@@]3(C)C4=C(C=C5C=CC(=O)OC(C)(C)[C@@H]5CC4)CC[C@]23C)OC1=O`, for which the results for the half-maximal inhibitory concentration (IC50) in test [1] and in test [2] were 18 µM and above 108 µM, respectively. In test [3], the MIC was above 50 µg/mL.
The like results for `CC(=O)O[C@@H]1C[C@H]([C@H](C)[C@@H]2CC=C(C)C(=O)O2)[C@@]2(C)C[C@H](O)C3=C(CC[C@@H]4C(=C3)C=CC(=O)OC4(C)C)[C@]12C` were, in that order, above 19 µM, 34 µM and above 50 µg/mL.
The like results for `CC(=O)[C@H]1C[C@@H](O)[C@@]2(C)C3=C(C=C4C=CC(=O)OC(C)(C)[C@@H]4CC3)[C@@H](O)C[C@]12C` were, in that order, above 25 µM, above 125 µM and above 50 µg/mL.
Consider `CC(=O)O[C@]12CCC(=O)OC(C)(C)[C@@H]1CCC1=C2CC[C@]2(C)[C@@H]([C@H](C)[C@@H]3CC=C(C)C(=O)O3)CC[C@@]12C`, for which the concentration for half-maximal inhibition (IC50) was above 19 µM in test [1] and above 95 µM in test [2]. Moreover, in test [3], the minimal inhibitory concentration (MIC) is above 50 µg/mL.
On to `CC1=CC[C@@H]([C@@H](C)[C@H]2C[C@@H](O)[C@@]3(C)C4=C(C=C5C=CC(=O)OC(C)(C)[C@@H]5CC4)CC[C@]23C)OC1=O`, for which the IC50 in test [1] stood at 12 µM; in test [2], 42 µM. In addition, in test [3], the minimum inhibitory concentration (MIC) stood at 50 µg/mL (≈ 104 µM).
The like results for `COC(=O)CC[C@]1(COC(C)=O)C2=CC[C@]3(C)[C@@H]([C@H](C)[C@@H]4CC=C(C)C(=O)O4)CC[C@@]3(C)C2=CC[C@H]1C(C)(C)O` were, in that order, 8.1 µM, 32 µM and 50 µg/mL (≈ 89.8 µM).
On the same counts, the results for `CC1=C[C@H](O)[C@@H]([C@@H](C)[C@H]2CC[C@@]3(C)C4=C(CC[C@]23C)[C@@]2(C)CC[C@H](O)C(C)(C)[C@@H]2CC4)OC1=O` are above 21 µM, 36 µM and above 50 µg/mL.
In the case of `CC1=CC[C@]2(OC1=O)O[C@H]1O[C@H]3C[C@@]14[C@H](CC[C@@]4(C)C1=C3C=C3C=CC(=O)OC(C)(C)[C@@H]3CC1)[C@@H]2C`, the IC50 in test [1] is above 20 µM; in test [2] it was above 102 µM. For the same molecule, in test [3], the MIC was above 50 µg/mL.
The like results for `CC(=O)OC[C@]12CC[C@H](O)C(C)(C)[C@@H]1CCC1=C2CC[C@]2(C)[C@@H]([C@H](C)[C@@H]3CC=C(C)C(=O)O3)CC[C@@]12C` were, in that order, above 20 µM, above 98 µM and above 50 µg/mL.
The like results for `CC1=CC[C@@H]([C@@H](C)[C@H]2C[C@@H](O)[C@@]3(C)C4=C(C=C5C=CC(=O)OC(C)(C)[C@@H]5CC4)[C@@H](O)C[C@]23C)OC1=O` were, in that order, above 20 µM, above 101 µM and above 50 µg/mL.
On the same counts, the results for `CC1=CC[C@@H]([C@@H](C)[C@H]2CC[C@@]3(C)C4=C(CC[C@]23C)[C@@]2(C)[C@H](O)C[C@H](O)C(C)(C)[C@@H]2CC4)OC1=O` are above 21 µM, above 106 µM and above 50 µg/mL.
With `CC(=O)OC[C@@]1(CCC(=O)O)C2=CC[C@]3(C)[C@@H]([C@H](C)[C@@H]4CC=C(C)C(=O)O4)CC[C@@]3(C)C2=CC[C@H]1C(C)(C)O`, the values for the IC50 in test [1] and in test [2] were 5.5 µM and 88 µM, respectively. The molecule further gave an MIC in test [3] above 50 µg/mL.
The like results for `CC(=O)O[C@@H]1C[C@H]([C@H](C)[C@H]2OC(=O)C(C)=C[C@@H]2O)[C@@]2(C)CCC3=C(CC[C@@H]4C(=C3)C=CC(=O)OC4(C)C)[C@]12C` were, in that order, 7 µM, 22 µM and 50 µg/mL (≈ 92.8 µM).
Turning to `CC(=O)OC[C@]12CCC(=O)C(C)(C)[C@@H]1CCC1=C2CC[C@]2(C)[C@@H]([C@H](C)[C@@H]3CC=C(C)C(=O)O3)CC[C@@]12C`, the IC50 in test [1] is above 20 µM; in test [2] it was above 98 µM. Besides, the MIC in test [3] is above 50 µg/mL.
As for `CC(=O)O[C@@H]1C[C@H]([C@H](C)[C@@H]2CC=C(C)C(=O)O2)[C@@]2(C)CCC3=C(CC[C@@H]4C(=C3)C=CC(=O)OC4(C)C)[C@]12C`, the results for the IC50 in test [1] and in test [2] were 18 µM and 11 µM, respectively. This molecule also returned an MIC in test [3] above 50 µg/mL.
The like results for `CC(=O)O[C@@H]1C[C@H]([C@H](C)[C@H]2OC(=O)C(C)=C[C@@H]2O)[C@@]2(C)CC(=O)C3=C(CC[C@@H]4C(=C3)C=CC(=O)OC4(C)C)[C@]12C` were, in that order, above 18 µM, above 90 µM and above 50 µg/mL.
For `CC1=CC[C@@H]([C@@H](C)[C@H]2CC[C@@]3(C)C4=C(CC[C@]23C)[C@@]2(CO)CC[C@H](O)C(C)(C)[C@@H]2CC4)OC1=O`, the IC50 in test [1] was above 21 µM; in test [2], above 106 µM. This molecule also showed a minimal inhibitory concentration (MIC) in test [3] above 50 µg/mL.
The like results for `CC(=O)OC[C@]12CC[C@H](O)C(C)(C)[C@@H]1CCC1=C2CC[C@]2(C)[C@@H]([C@H](C)[C@H]3OC(=O)C(C)=C[C@@H]3O)CC[C@@]12C` were, in that order, 6.6 µM, 34 µM and above 50 µg/mL.
In the case of `CC(=O)O[C@]12CCC(=O)OC(C)(C)[C@@H]1CCC1=C2CC[C@]2(C)[C@@H]([C@H](C)[C@H]3OC(=O)C(C)=C[C@@H]3O)CC[C@@]12C`, the IC50 in test [1] was above 18 µM; in test [2], above 92 µM. The same molecule came in with an MIC in test [3] above 50 µg/mL.
As for `CC(=O)O[C@]12CCC(=O)OC(C)(C)[C@@H]1CC=C1[C@]3(C)CC[C@H]([C@H](C)[C@@H]4CC=C(C)C(=O)O4)[C@@]3(C)C[C@H]3O[C@@]132`, the IC50 in test [1] is above 18 µM; in test [2] it was above 92 µM. The same molecule returned an MIC in test [3] above 50 µg/mL.
On the same counts, the results for `CC(=O)O[C@@H]1C[C@H]([C@H](C)[C@@H]2CC=C(C)C(=O)O2)[C@@]2(C)C[C@H](O)C3=C(CC[C@H]4C(C)(C)OC(=O)C=C[C@]45O[C@@H]35)[C@]12C` are above 18 µM, above 90 µM and above 50 µg/mL.
The like results for `CC(=O)O[C@@H]1C[C@H]([C@H](C)[C@H]2OC(=O)C(C)=C[C@@H]2O)[C@@]2(C)C[C@H](O)C3=C(CC[C@@H]4C(=C3)C=CC(=O)OC4(C)C)[C@]12C` were, in that order, above 18 µM, above 90 µM and above 50 µg/mL.
As for `CC1=C[C@H](O)[C@@H]([C@@H](C)[C@H]2C[C@@H](O)[C@@]3(C)C4=C(C=C5C=CC(=O)OC(C)(C)[C@@H]5CC4)CC[C@]23C)OC1=O`, the half-inhibitory concentration (IC50) is above 20 µM in test [1] and 39 µM in test [2]. This molecule also returned a minimum inhibitory concentration (MIC) in test [3] above 50 µg/mL.
On the same counts, the results for `COC(=O)CC[C@]1(COC(C)=O)C2=C(CC[C@H]1C(C)(C)O)[C@]1(C)CC[C@H]([C@H](C)[C@@H]3CC=C(C)C(=O)O3)[C@@]1(C)CC2` are 15 µM, 11 µM and 12.5 µg/mL (≈ 22.4 µM).
`CC1=CC[C@@H]([C@@H](C)[C@H]2CC[C@@]3(C)C4=C(CC[C@]23C)C[C@@]2(O)C=CC(=O)OC(C)(C)[C@@H]2CC4)OC1=O`: the half-inhibitory concentration (IC50) was 19 µM in test [1] and 45 µM in test [2]. In test [3], this molecule showed a minimum inhibitory concentration (MIC) above 50 µg/mL.
With `CC(=O)[C@H]1C[C@@H](O)[C@@]2(C)C3=C(C=C4C=CC(=O)OC(C)(C)[C@@H]4CC3)CC[C@]12C`, the 50% inhibitory concentration (IC50) in test [1] is above 26 µM; in test [2], above 130 µM. The MIC in test [3] is above 50 µg/mL.
On the same counts, the results for `COC(=O)CC[C@]1(COC(C)=O)C2=CC[C@]3(C)[C@@H]([C@H](C)[C@H]4OC(=O)C(C)=C[C@@H]4O)CC[C@@]3(C)C2=CC[C@H]1C(C)(C)O` are 6.3 µM, 32 µM and above 50 µg/mL.
For the molecule `CC1=CC[C@@]2(OC1=O)O[C@H]1O[C@H]3C[C@@]14[C@H](CC[C@@]4(C)C1=C3C=C3C=CC(=O)OC(C)(C)[C@@H]3CC1)[C@@H]2C`, the results for the half-inhibitory concentration (IC50) in test [1] and in test [2] were above 20 µM and above 102 µM, respectively. Besides, in test [3], the minimum inhibitory concentration (MIC) is above 50 µg/mL.
For `CC(=O)O[C@@H]1C[C@H]([C@H](C)[C@@H]2CC=C(C)C(=O)O2)[C@@]2(C)CCC3=C(CC[C@]4(C(C)(C)O)OC(=O)C=CC4=C3)[C@]12C`, the IC50 in test [1] was above 19 µM; in test [2] it was 33 µM. The molecule also showed an MIC in test [3] above 50 µg/mL.
The like results for `CC(=O)O[C@@H]1C[C@H]([C@H](C)[C@@H]2CC=C(C)C(=O)O2)[C@@]2(C)CCC3=C(CC[C@@H]4C(=CCC(=O)OC4(C)C)C3)[C@]12C` were, in that order, 12 µM, 94 µM and above 50 µg/mL.
The like results for `CC1=CC[C@@H]([C@@H](C)[C@H]2C[C@@H](O)[C@@]3(C)C4=C(C=C5C=CC(=O)O[C@@]5(C(C)(C)O)CC4)CC[C@]23C)OC1=O` were, in that order, above 20 µM, above 101 µM and above 50 µg/mL.
With `CC(=O)O[C@@H]1C[C@H]([C@H](C)[C@@H]2CC=C(C)C(=O)O2)[C@@]2(C)CC(=O)C3=C(CC[C@@H]4C(=C3)C=CC(=O)OC4(C)C)[C@]12C`, the IC50 was 10 µM in test [1] and 92 µM in test [2]. Besides, the MIC in test [3] is 50 µg/mL (≈ 93.2 µM).
The like results for `CC1=CC[C@@H]([C@@H](C)[C@H]2CC[C@@]3(C)C4=C(CC[C@]23C)[C@@]2(C)CC[C@H](O)C(C)(C)[C@@H]2CC4)OC1=O` were, in that order, above 22 µM, above 110 µM and above 50 µg/mL.
On to `C[C@H]1[C@@H](O)O[C@@H]2O[C@@]3(C)CC[C@H]4[C@H](C)CC[C@@H]1[C@@]24OO3` [ARTENIMOL], for which, in test [1], the IC50 amounted to 0.0028 µM.
On to `Cc1c2ccncc2c(C)c2c1[nH]c1ccccc12` [ELLIPTECINE], for which, in test [2], the IC50 turned out to be 3.1 µM.
Take `NNC(=O)c1ccncc1` [ISONIAZID]: the lowest concentration to inhibit growth in test [3] (MIC) was 0.047 µg/mL (≈ 0.343 µM).

These data come from ChEMBL document CHEMBL4316637, “Highly Modified Lanostane Triterpenes from Fruiting Bodies of the Basidiomycete Tomophagus sp” (J Nat Prod, 2019).
